Measurements published in paper PMC4245150 (Organometallics, 2014).

Assays:
A498 = test: XTT cell viability assay, A498; format: cell-based, human
UO31 = test: XTT cell viability assay, UO31; format: cell-based, human
Procedure, shortened: (§1)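 Cells kept in RPMI-1640 with 10% FBS, 1% NEAA and PenStrep at 37 °C, 5% CO2. Seeded at 5000 cells/well in phenol-red-free, antibiotic-free RPMI (10% FBS, 2 mM L-glutamine) and grown 24 h. Test compound was dissolved in 1% DMSO, diluted in water and added at 0.1–200 μM final for 24 or 72 h. XTT was added at 0.3 mg/mL for 4 h, and A450 read. IC50 is the concentration halving proliferation against untreated cells, from ≥2 independent experiments in triplicate.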

HEK-293T = test: XTT cell viability assay, HEK-293T; format: cell-based, human; conditions: HEK-293T (nontumorigenic)
Procedure, shortened: as §1, with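 “HEK-293 cells kept” for “Cells kept”, “in DMEM” for “in RPMI-1640”, “antibiotic-free DMEM” for “antibiotic-free RPMI”, “and dosed” for “and added”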

plasmid (pBR322) DNA = test: electrophoresis mobility shift assay with plasmid DNA; format: binding; conditions: metal/DNAbp ratios 0.25-2.0, 37 °C, 20 h, pH 7.39
Procedure, shortened: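 pBR322 DNA (20 μg/mL) in 5 mM Tris/HCl, 50 mM NaClO4, pH 7.39 incubated with test compound ([…] metal complex/DNAbp) for 20 h at 37 °C in the dark; free DNA and cisplatin-treated DNA as controls. Samples run on 1% agarose gel, 1.5 h at 80 V in Tris-acetate/EDTA, stained 30 min with GelRed.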

Caki-1 = test: XTT cell viability assay, Caki-1; format: cell-based, human
Procedure, shortened: as §1

DU145 = test: XTT cell viability assay, DU145; format: cell-based, human
Procedure, shortened: as §1

PC3 = test: XTT cell viability assay, PC3; format: cell-based, human
CT-DNA = conditions: physiological pH / pH 7; cited from earlier work
panel of 30 kinases = test: HotSpot kinase assay, panel of 30 nonlipid kinases; format: biochemical; conditions: even at concentrations of 100 μM
PI3 kinases = test: HotSpot kinase assay, lipid PI3 kinases; format: biochemical; conditions: IC50 values only plotted in Figure 8
PKCι-par6 = PKCι-par6 in vitro; cited from earlier work

O=C(O)C[P+]([Au-][Cl])(c1ccccc1)c1ccccc1 [compound 6, [HOC(O)CH2PPh2AuCl]]
IC50 (A498; A498, 24 h incubation): 58 ± 11 µM | IC50 (A498; A498, 72 h incubation): 43 ± 4.9 µM | IC50 (UO31; UO31, 24 h incubation): 27.3 ± 2.7 µM | IC50 (UO31; UO31, 72 h incubation): 5.2 ± 1.6 µM | IC50 (HEK-293T; 24 h incubation): 36.5 ± 3.3 µM | IC50 (HEK-293T; 72 h incubation): 9.7 ± 2.5 µM | effect on electrophoretic mobility of plasmid forms (plasmid (pBR322) DNA): does not affect the mobility of the faster-running supercoiled form | IC50 (Caki-1; Caki-1, 24 h incubation): 33.8 ± 2.1 µM | IC50 (Caki-1; Caki-1, 72 h incubation): 23 ± 4.1 µM | IC50 (DU145; DU145, 24 h incubation): 34.7 ± 1.8 µM | IC50 (DU145; DU145, 72 h incubation): 31.3 ± 3.1 µM | IC50 (PC3; PC3, 24 h incubation): 38.2 ± 2.2 µM | IC50 (PC3; PC3, 72 h incubation): 30.2 ± 4.2 µM

[Cl-].[Cl-].[Ti+4].c1cc[cH-]c1.c1cc[cH-]c1 [titanocene dichloride]
IC50 (A498; A498, 24 h incubation): > 200 µM | IC50 (A498; A498, 72 h incubation): > 200 µM | IC50 (UO31; UO31, 24 h incubation): > 200 µM | IC50 (UO31; UO31, 72 h incubation): > 200 µM | IC50 (HEK-293T; 24 h incubation): > 200 µM | IC50 (HEK-293T; 72 h incubation): > 200 µM | IC50 (Caki-1; Caki-1, 24 h incubation): > 200 µM | IC50 (Caki-1; Caki-1, 72 h incubation): > 200 µM | IC50 (DU145; DU145, 24 h incubation): > 200 µM | IC50 (DU145; DU145, 72 h incubation): > 200 µM | interaction with CT-DNA (CT-DNA): does not interact with CT-DNA | inhibition of enzymatic activity of 30 kinases (panel of 30 kinases): did not inhibit the enzymatic activity to levels of 50% or below | IC50 (PC3; PC3, 24 h incubation): > 200 µM | IC50 (PC3; PC3, 72 h incubation): > 200 µM | inhibition of PI3 kinase family (PI3 kinases): inhibits exclusively protein kinases of the PI3 kinase family at nanomolar concentrations

COc1ccc(C[C]2([Ti+2][C]3(Cc4ccc(OC)cc4)C=CC=C3)C=CC=C2)cc1.[Cl-].[Cl-] [Titanocene Y]
IC50 (A498; A498, 24 h incubation): > 200 µM | IC50 (A498; A498, 72 h incubation): > 29.6 µM | IC50 (UO31; UO31, 24 h incubation): > 200 µM | IC50 (UO31; UO31, 72 h incubation): > 200 µM | IC50 (HEK-293T; 24 h incubation): > 200 µM | IC50 (HEK-293T; 72 h incubation): > 200 µM | IC50 (Caki-1; Caki-1, 24 h incubation): > 200 µM | IC50 (Caki-1; Caki-1, 72 h incubation): 29.4 ± 4.2 µM | IC50 (DU145; DU145, 24 h incubation): > 200 µM | IC50 (DU145; DU145, 72 h incubation): 55.2 ± 7.9 µM | IC50 (PC3; PC3, 24 h incubation): > 200 µM | IC50 (PC3; PC3, 72 h incubation): 58.1 ± 11.2 µM

N.N.[Cl][Pt][Cl] [cisplatin]
IC50 (A498; A498, 24 h incubation): 74.7 ± 6 µM | IC50 (A498; A498, 72 h incubation): 37.2 ± 4.6 µM | IC50 (UO31; UO31, 24 h incubation): > 100 µM | IC50 (UO31; UO31, 72 h incubation): 8.9 ± 2.7 µM | IC50 (HEK-293T; 24 h incubation): 64.4 ± 7.9 µM | IC50 (HEK-293T; 72 h incubation): 3.2 ± 0.13 µM | effect on electrophoretic mobility of plasmid forms (plasmid (pBR322) DNA): decrease in mobility of the CCC form and an increase in mobility of the OC form | IC50 (Caki-1; Caki-1, 24 h incubation): 68.8 ± 0.14 µM | IC50 (Caki-1; Caki-1, 72 h incubation): 29 ± 4.1 µM | IC50 (DU145; DU145, 24 h incubation): 44.5 ± 0.33 µM | IC50 (DU145; DU145, 72 h incubation): 12.1 ± 3.9 µM | IC50 (PC3; PC3, 24 h incubation): 92 ± 18 µM | IC50 (PC3; PC3, 72 h incubation): 14 ± 2.3 µM

O=C(O)CC([S-])C(=O)O.[Au+] (stereo not shown) [aurothiomalate]
IC50 (PKCι-par6): ~1 µM

OC[C@H]1O[C@H]([S-])[C@H](O)[C@@H](O)[C@@H]1O.[Au+] [aurothioglucose]
IC50 (PKCι-par6): ~1 µM
